Rpn11 inh = blocks the human proteasome subunit Rpn11; O00487; human 26S proteasome, Ub4-pepOG fluorescence polarization; 20S core pre-blocked with epoxomicin; inhibition, % at 20 µM; AID 588493; actives 0.59% (n = 360,000);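 active = inhibition at 20 µM, scaled to each plate's controls, above about 33%, limit read from the data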
HNF4A DNA FP = change in binding of human HNF4 alpha to DNA; HNF4a-FITC DNA binding, fluorescence polarization, 1 h; P41235; actives 0.3% (n = 360,000); activity change, % at 10 µM; AID 1224865; in the data active = activity change above about 30%, passing the limit was not always enough
aDG glyco up = increases alpha dystroglycan glycosylation | Pro5-aDG cells, alpha-DG glycosylation AlphaScreen (IIH6); 0% Pro5, 100% B10-LARGE cell signal | activation, % at 10 µM | actives 0.22% (n = 360,000);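 active = activation of at least 8% versus controls, or a plate z-score of at least 8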;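 note: Pro5 are CHO cells carrying HIG-tagged alpha-DG that lacks glycosylation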
Xi reactivation = reactivates the inactive X chromosome in mouse fibroblasts; actives 0.055% (n = 360,000); XiGFP mouse fibroblasts, % GFP-positive cells imaging, 3 d; cells co-treated with 5-aza-dC sensitizer; scaled so ellipticine positive control = 100%; activation, % at 7.58 µM;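 active = mean normalized replicate activation at least 10% and every replicate at or above 10%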;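 note: 0% = median of on-plate neutral control wells and 100% = ellipticine 6 µM median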
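Material: SV40-immortalized XiGFP fibroblast cells, line 68-5-11 | Buffer or medium: DMEM containing 5-aza-dC | Dosing: One concentration, pinned | Times: 3 d treatment, 15 min room-temperature fixation | Controls: Ellipticine 6 µM positive control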
TPT1 inh = inhibitors of Candida albicans tRNA 2'-phosphotransferase TPT1. recombinant caTPT1, FP RNA substrate dephosphorylation. inhibition, % at 5 µM. actives 0.81% (n = 300,000). AID 1962;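 active = inhibition above the mean of all tested compounds plus 3 SD, set per screening campaign, cut at about 24% in these data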;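 note: plate controls were DMSO alone for no effect and ferristatin control at 100 nM for full effect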
CSN deneddyl inh = inhibitors of human CSN-mediated cullin deneddylation; inhibition, % at 12.5 µM; actives 0.38% (n = 360,000); Purified CSN, SCF-Nedd8-OG deneddylation, fluorescence polarization; AID 651999;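 active = pattern-corrected inhibition above about 35%, with an unprinted fluorescence ratio check between 0.5 and 1.5, limit read from the data, passing the limit was not always enough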;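 note: 0% = enzyme with substrate and 100% = substrate without enzyme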
Target sequence (Q92905 whole entry, looked up, one chain of several): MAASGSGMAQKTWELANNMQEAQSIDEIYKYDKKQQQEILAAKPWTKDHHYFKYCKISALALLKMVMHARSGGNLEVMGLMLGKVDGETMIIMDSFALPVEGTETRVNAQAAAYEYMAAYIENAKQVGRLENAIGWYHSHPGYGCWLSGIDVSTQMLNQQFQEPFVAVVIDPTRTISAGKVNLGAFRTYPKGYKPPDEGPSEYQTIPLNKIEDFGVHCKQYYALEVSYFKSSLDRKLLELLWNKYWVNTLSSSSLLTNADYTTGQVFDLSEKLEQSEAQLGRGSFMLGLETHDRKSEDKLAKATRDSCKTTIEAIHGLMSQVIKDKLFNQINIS
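test system = HEK293T-derived human Csn5 enzyme | amount = 0.24 nM Csn5 enzyme, final concentration | medium = Tris/NaCl/DTT buffer, pH 7.5 | schedule = 90 min reaction at room temperature | signal = FP | evaluation = inhibition of Csn5 cleavage, % | compound dosing = single dose of 12.5 µM compound with 0.25% DMSO | probe or stimulus = 10 nM SCFSkp2-Nedd8OG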
HNF4a DNA conf = change in binding of human HNF4 alpha to DNA, retest; shares compounds with HNF4A DNA FP; HNF4A-FITC DNA binding, fluorescence polarization, 1 h; activity change, % at 12.5 µM; actives 99% (n = 210); AID 1224897; call rule not given here
* = called active by the depositor. In the library only some 1.3% were active in any assay of this set; here they are far more common.

Screening COc1ccc(CN(C(=O)c2ccco2)c2ccc(Br)cc2)cc1OC returned Rpn11 inh -4, HNF4A DNA FP 0, aDG glyco up 0, TPT1 inh -1 and CSN deneddyl inh 1.
`CN1CCN(CCCNC(=O)CCN2C(=O)COc3ccccc32)CC1` gave Rpn11 inh 0, HNF4A DNA FP 2, aDG glyco up 0, Xi reactivation 0, TPT1 inh -2 and CSN deneddyl inh -1.
For Cc1ccc(S(=O)(=O)Nc2ccc3c(c2)C(=O)N([C@@H](C)CO)C[C@@H](C)[C@H](CN(C)C(=O)Nc2ccc4c(c2)OCO4)OCCCC[C@@H](C)O3)cc1 the results were Xi reactivation 0.
O=C(C[C@@H]1C[C@@H]2c3cc(NC(=O)Nc4ccccc4)ccc3O[C@@H]2[C@H](CO)O1)NCc1cccnc1 was read as Xi reactivation 0.
COC(=O)CSc1nc2sc3c(c2c(=O)n1-c1ccccc1)CCN(C)C3 was read as Rpn11 inh 2, HNF4A DNA FP 5, aDG glyco up 0, TPT1 inh 6 and CSN deneddyl inh 4.
`CCS(=O)(=O)N1N=C(c2ccccc2)CC1c1ccc2nccnc2c1` (stereo unspecified) gave Rpn11 inh -1, HNF4A DNA FP 53*, aDG glyco up 0, Xi reactivation 0, TPT1 inh 0, CSN deneddyl inh 19 and HNF4a DNA conf 75*.
For CC/C(=C\c1oc2cc3ccccc3cc2[n+]1CC)Nc1ccccc1 the results were Rpn11 inh 8, HNF4A DNA FP 51*, aDG glyco up 1, Xi reactivation 0, TPT1 inh 6, CSN deneddyl inh -2 and HNF4a DNA conf 88*.
For O=C(C[C@H]1C=C[C@@H](NS(=O)(=O)c2ccc(F)cc2)[C@@H](CO)O1)N1CCC(Cc2ccccc2)CC1 the results were Xi reactivation 0.
CN1C(=O)/C(=C/C=C2\SCCN2C)N(C)C1=S was read as HNF4A DNA FP 119*, aDG glyco up 0, Xi reactivation 0, CSN deneddyl inh 74 and HNF4a DNA conf 143*.
`O=C(N/N=C/c1ccc(-c2ccc([N+](=O)[O-])cc2)o1)[C@H]1C[C@@H]1c1ccccc1` gave HNF4A DNA FP 65*, aDG glyco up 0, Xi reactivation 0, TPT1 inh 20, CSN deneddyl inh 16 and HNF4a DNA conf 74*.
For Cc1nc(CSc2nsc(/C=C/N(C)C)c2C#N)cs1 the results were HNF4A DNA FP 70*, aDG glyco up 0, Xi reactivation 0, CSN deneddyl inh 45* and HNF4a DNA conf 62*.
CS(=O)(=O)C1=NSC2=NC(=O)/C(=C\c3ccc(OS(=O)(=O)c4ccccc4)cc3)C(=N)N21 was read as Rpn11 inh 18, HNF4A DNA FP -7, aDG glyco up 0, Xi reactivation 0, TPT1 inh 6 and CSN deneddyl inh 3.
`CC(=O)N(C)C[C@H]1Oc2cc(-c3cccc(C#N)c3)ccc2S(=O)(=O)N([C@H](C)CO)C[C@H]1C` gave Xi reactivation -1.
O=C(Cn1cc(/C=N/NC(=O)c2cccc3ccccc23)c2ccccc21)Nc1ccc(F)cc1 was read as HNF4A DNA FP 46*, aDG glyco up 0, Xi reactivation 0, TPT1 inh -3, CSN deneddyl inh 16 and HNF4a DNA conf 90*.
`COCCNC(=O)c1cc(-c2ccccc2)sc1N` gave HNF4A DNA FP 55*, aDG glyco up 0, Xi reactivation 0, CSN deneddyl inh 29 and HNF4a DNA conf 85*.
Screening O=C(C1CCCC1)N1CC(=O)N2[C@H](CO)[C@@H](c3ccc(-c4cccnc4)cc3)[C@H]2C1 returned Xi reactivation 0.
Screening O=C(c1cnccn1)N1CC(=O)N2[C@@H](CO)[C@H](c3ccc(C#CCC4CCCC4)cc3)[C@@H]2C1 returned Xi reactivation 0.
COc1cc(/C=C2/C(=O)N(C)C(=S)N2C)ccc1OCc1cccc(F)c1 was read as HNF4A DNA FP 36*, aDG glyco up 0, Xi reactivation 0, TPT1 inh 9, CSN deneddyl inh 11 and HNF4a DNA conf 50*.
Screening CC(O)C1C(=O)OC2(C)CC(C)(C)NC(=S)N12 (stereo unspecified) returned Rpn11 inh -1, HNF4A DNA FP 0, aDG glyco up 0, TPT1 inh -4 and CSN deneddyl inh 2.
C[C@H](CO)N1C[C@H](C)[C@@H](CN(C)S(C)(=O)=O)OCCCC[C@H](C)Oc2ccc(NC(=O)Nc3ccccc3)cc2C1=O was read as Xi reactivation 0.
COC(=O)CN1C(=O)N/C(=C/c2ccc(OC)cc2)C1=O was read as Rpn11 inh 8, HNF4A DNA FP -6, aDG glyco up 0, Xi reactivation 0, TPT1 inh -2 and CSN deneddyl inh -2.
CN(C)c1ccc(C=C2C=C(c3ccccc3)OC2=O)cc1 was read as Rpn11 inh 12, HNF4A DNA FP 55*, aDG glyco up 0, Xi reactivation 0, CSN deneddyl inh 19 and HNF4a DNA conf 49*.
For Cc1ccc(/C=C2/Sc3ccc(C(=O)NCc4ccccn4)cc3NC2=O)cc1 the results were HNF4A DNA FP 72*, aDG glyco up 0, Xi reactivation 0, TPT1 inh 21, CSN deneddyl inh 61* and HNF4a DNA conf 58*.
`CCSc1ncc(Cl)c(C(=O)Nc2sc3c(c2C(=O)NCc2cccnc2)CCCC3)n1` gave HNF4A DNA FP 51*, aDG glyco up 0, TPT1 inh -2, CSN deneddyl inh 6 and HNF4a DNA conf 49*.
Screening COCC(=O)Nc1ccc2c(c1)OC[C@H](C)N(CC1CCCCC1)C[C@H](C)[C@H](OC)CN(C)C2=O returned Xi reactivation 0.
Screening COc1cc(/C=N/c2oc(C)c(C)c2C#N)cc(Br)c1O returned HNF4A DNA FP 60*, aDG glyco up 0, Xi reactivation 0, TPT1 inh 3, CSN deneddyl inh 16 and HNF4a DNA conf 78*.
CC(C)=CCCC(C)c1cc(C(=O)NCCc2ccc(O)cc2)c(N)s1 (stereo unspecified) was read as HNF4A DNA FP 52*, aDG glyco up 0, Xi reactivation 0, CSN deneddyl inh 12 and HNF4a DNA conf 39*.

Screens deposited in PubChem BioAssay by several laboratories.
